IC50 data for 11 molecules are collected here from ChEMBL document CHEMBL1141349, “Cytochrome P3A4 inhibitors and other constituents of Fibraurea tinctoria” (J Nat Prod, 2007).

The experiment has as its target Cytochrome P450 3A4 (Homo sapiens, UniProt P08684). Briefly: Inhibition of human CYP3A4 expressed in Escherichia coli assessed as inhibition of nifedipine oxidation. The class given is ADME. The method in brief:
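Bicistronic human CYP3A4 expressed in E. coli DH5; bacterial membrane fractions (sonication, differential centrifugation) stored at -75 °C, P450 content by CO-difference spectroscopy. Nifedipine substrate with 100 pmol P450 per incubation, 37 °C shaking waterbath; pyridine metabolite quantified by HPLC.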

Chain of Cytochrome P450 3A4 (P08684 whole entry): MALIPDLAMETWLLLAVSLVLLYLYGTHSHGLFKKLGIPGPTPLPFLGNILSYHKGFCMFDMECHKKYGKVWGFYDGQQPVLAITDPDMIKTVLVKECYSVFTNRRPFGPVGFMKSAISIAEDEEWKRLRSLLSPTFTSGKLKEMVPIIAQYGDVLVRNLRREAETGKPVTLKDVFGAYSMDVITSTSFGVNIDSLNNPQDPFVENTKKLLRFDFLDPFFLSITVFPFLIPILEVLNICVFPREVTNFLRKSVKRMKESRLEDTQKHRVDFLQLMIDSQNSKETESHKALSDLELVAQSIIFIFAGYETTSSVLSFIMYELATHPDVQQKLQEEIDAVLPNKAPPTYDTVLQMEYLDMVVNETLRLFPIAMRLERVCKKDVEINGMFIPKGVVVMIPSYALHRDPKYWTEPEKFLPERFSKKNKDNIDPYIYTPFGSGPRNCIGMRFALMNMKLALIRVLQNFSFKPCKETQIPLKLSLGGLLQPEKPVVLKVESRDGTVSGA

With `COc1cc2c(cc1O)-c1cc3ccc(O)c(OC)c3c[n+]1CC2` [STEPHARANINE], the half-inhibitory concentration (IC50) is above 2.5 µM.

On to `COc1cc2c(cc1OC)-c1cc3ccc(OC)c(OC)c3c[n+]1CC2` [PALMATINE CHLORIDE], for which the IC50 came to 0.9 µM.

`COc1cc2c(cc1O)-c1cc3ccc(OC)c(OC)c3c[n+]1CC2` [COLUMBAMINE]: the IC50 is 30.6 µM.

Turning to `C[C@H](C[C@@H](O)[C@](C)(O)[C@H]1CC[C@@]2(O)C3=CC(=O)[C@@H]4C[C@@H](O)[C@@H](O)C[C@]4(C)[C@H]3CC[C@]12C)C(C)(C)O` [MAKISTERONE A], the IC50 was above 100 µM.

`C[C@@]12[C@H]3CC=C[C@@]1(O[C@@H]1O[C@H](CO)[C@@H](O)[C@H](O)[C@H]1O)C(=O)O[C@@H]2C[C@]1(O)C(=O)O[C@H](c2ccoc2)C[C@@]31C` [EPI-FIBRAURETINOSIDE A]: the IC50 was above 100 µM.

In the case of `C[C@@]12C[C@H](c3ccoc3)OC(=O)[C@@H]1[C@@H](O)C[C@]1(C)[C@H]2[C@@H]2OC(=O)[C@@]1(O)[C@H]1O[C@@H]21` [FIBRAURETIN A], the IC50 is above 100 µM.

With `C[C@@]12[C@H]3CC=C[C@]1(O[C@@H]1O[C@H](CO)[C@@H](O)[C@H](O)[C@H]1O)C(=O)O[C@@H]2C[C@]1(O)C(=O)O[C@H](c2ccoc2)C[C@@]31C` [FIBRAURETINOSIDE A], the IC50 is above 100 µM.

`C[C@@]12C[C@H](c3ccoc3)OC(=O)C1=CC[C@]1(C)[C@H]2[C@@H]2OC(=O)[C@@]1(O[C@@H]1O[C@H](CO)[C@@H](O)[C@H](O)[C@H]1O)[C@H]1O[C@@H]21` [FIBRAURINOSIDE]: the IC50 is above 100 µM.

On to `C[C@@]12C[C@H](c3ccoc3)OC(=O)C1=CC[C@]1(C)[C@H]2[C@H]2C=C[C@]1(O[C@@H]1O[C@H](CO)[C@@H](O)[C@H](O)[C@H]1O)C(=O)O2` [FIBLEUCINOSIDE], for which the IC50 is above 100 µM.

For the molecule `C[C@H](C[C@@H](O)[C@](C)(O)[C@H]1CC[C@@]2(O)C3=CC(=O)[C@@H]4C[C@@H](O[C@@H]5O[C@H](CO)[C@@H](O)[C@H](O)[C@H]5O)[C@@H](O)C[C@]4(C)[C@H]3CC[C@]12C)C(C)(C)O` [FIBRAURECDYSIDE A], the IC50 was above 100 µM.

Take `C[C@@]12C[C@H](c3ccoc3)OC(=O)[C@@H]1CC[C@@]1(CO[C@@H]3O[C@H](CO)[C@@H](O)[C@H](O)[C@H]3O)C(=O)C=CC[C@H]12`: the IC50 is above 100 µM.
